Calls of active or inactive are those of the source.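 How the source made its calls: active means signal-lowering compounds whose fitted half-effect concentration is no more than twice the top tested dose; inconclusive means flat curve with 30 to 70% inhibition, or poor fit; inactive means the rest.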

The assay can be described thus: quencher artefacts in RAD54 branch migration readout – biochemical, Cy5 label, cherry-picked samples, artefact control for RAD54 inhibitor project, dose response (AID 651651). The note with it: Cy5 DNA fluorescence quench counter-screen; series mostly up to 50 µM. A digest of the protocol: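 Test system: human RAD54 enzyme; Amount: 30 nM RAD54 in the enzyme mix; Medium: 25 mM Tris pH 7.5, 3 mM MgCl2, 2 mM ATP; Measured by: Cy5 fluorescence; Times: 60 min reaction at room temperature after substrate addition; Doses: pinned compound dose series, 10 mM stock solutions.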
On the technique in general: The purpose of a counterscreen is to sort out artefacts and off-target activity.
On to `COc1ccc(CN(C)C[C@@H]2Oc3ccc(NC(=O)NC(C)C)cc3C(=O)N([C@H](C)CO)C[C@H]2C)cc1`, for which the outcome was inactive. Consider `C[C@H](NC(=O)C[C@H]1C[C@H]2c3cc(NC(=O)c4cccnc4)ccc3O[C@H]2[C@@H](CO)O1)c1ccccc1`, for which the outcome was inactive. As for `Cc1noc(C)c1NC(=O)Nc1ccc2c(c1)C(=O)N([C@@H](C)CO)C[C@@H](C)[C@H](CN(C)C(=O)Nc1cccc3ccccc13)O2`, the result was inactive.

For `COc1ccc(S(=O)(=O)Nc2ccc3c(c2)[C@@H]2C[C@H](CC(=O)NCC4CC4)O[C@H](CO)[C@@H]2O3)cc1`, the compound was called inactive. For `COc1ccc(CN(C)C[C@@H]2Oc3ccc(NC(=O)Nc4ccccc4)cc3C(=O)N([C@@H](C)CO)C[C@H]2C)cc1` the value was “inactive”; for `Cc1ccc(S(=O)(=O)N(C)C[C@@H]2Oc3ccc(NC(=O)NC4CCCCC4)cc3CC(=O)N([C@H](C)CO)C[C@@H]2C)cc1`, “inactive”.

For `COc1ccc(CN(C)C[C@@H]2Oc3ccc(NC(=O)Nc4ccc(F)cc4)cc3C(=O)N([C@H](C)CO)C[C@H]2C)cc1`, the outcome was inactive. Consider `COc1ccc(CN(C)C[C@@H]2Oc3ccc(NC(=O)Nc4ccccc4)cc3C(=O)N([C@H](C)CO)C[C@H]2C)cc1`, for which the compound was classed as inactive. Take `COc1ccc(CN(C)C[C@@H]2Oc3ccc(NC(=O)Nc4ccc(OC)cc4)cc3C(=O)N([C@H](C)CO)C[C@H]2C)cc1`: the result was inactive. In the case of `Cc1ccc(S(=O)(=O)N(C)C[C@@H]2Oc3ccc(NC(=O)Nc4c(C)noc4C)cc3CC(=O)N([C@@H](C)CO)C[C@@H]2C)cc1`, the compound was classed as inactive.

Regarding `COc1ccc(S(=O)(=O)N(C)C[C@@H]2Oc3ccc(NC(=O)Nc4ccc5c(c4)OCO5)cc3C(=O)N([C@H](C)CO)C[C@H]2C)cc1`, the compound was called inactive.

As for `COc1ccc(CN(C)C[C@@H]2Oc3ccc(NC(=O)Nc4c(C)noc4C)cc3C(=O)N([C@H](C)CO)C[C@H]2C)cc1`, the compound was called inactive. With `COc1ccc(CN(C)C[C@@H]2Oc3ccc(NC(=O)NC4CCCCC4)cc3C(=O)N([C@@H](C)CO)C[C@H]2C)cc1`, the compound was classed as inactive. Regarding `C[C@H]1CN([C@@H](C)CO)C(=O)Cc2cc(NC(=O)Nc3cccc4ccccc34)ccc2O[C@H]1CN(C)S(=O)(=O)c1ccc(F)cc1`, the outcome was inactive. Regarding `Cc1noc(C)c1NC(=O)Nc1ccc2c(c1)C(=O)N([C@@H](C)CO)C[C@H](C)[C@@H](CN(C)S(C)(=O)=O)OCCCC[C@@H](C)O2`, the call was inactive. `C[C@@H]1CN([C@H](C)CO)C(=O)c2cc(NC(=O)Nc3ccc4c(c3)OCO4)ccc2O[C@H]1CN(C)Cc1ccc2c(c1)OCO2`: the compound was called inactive. For the compound `CN(C)c1ccc2c(c1)[C@H]1C[C@H](CC(=O)NCCN3CCCCC3)O[C@@H](CO)[C@H]1O2`, the outcome was inactive. Turning to `CN(C)c1ccc2c(c1)[C@@H]1C[C@@H](CC(=O)NCc3cc(F)ccc3F)O[C@H](CO)[C@@H]1O2`, the result was inactive. To `COc1cccc(S(=O)(=O)N2CCCCN3[C@@H](CO)[C@H](c4ccc(C#CCC(C)C)cc4)[C@@H]3C2)c1` belongs “inactive”. Consider `Cc1noc(C)c1NC(=O)Nc1ccc2c(c1)C(=O)N([C@H](C)CO)C[C@H](C)[C@H](CN(C)S(C)(=O)=O)OCCCC[C@H](C)O2`, for which the outcome was inactive.

For `C[C@@H]1CCCCO[C@@H](CN(C)S(C)(=O)=O)[C@H](C)CN([C@H](C)CO)C(=O)c2cc(NC(=O)Nc3ccc4c(c3)OCO4)ccc2O1`, the outcome was inactive. As for `O=S(=O)(c1ccccc1)N1CCCCN2[C@H](CO)[C@H](c3ccc(C#CC4CCCC4)cc3)[C@@H]2C1`, the call was inactive.

Consider `CS(=O)(=O)N1[C@@H]2Cn3c(ccc(C4=CCCCC4)c3=O)[C@H]1[C@@H](C(=O)N1CCOCC1)[C@@H]2CO`, for which the call was inactive. For `O=C(NC1CCC1)[C@@H]1[C@@H](CO)[C@@H]2Cn3c(ccc(-c4ccc(F)cc4)c3=O)[C@@H]2N1Cc1ccccn1` the value was “inactive”; for `COc1ccc(S(=O)(=O)N(C)C[C@@H]2Oc3ccc(NC(=O)NC(C)C)cc3CC(=O)N([C@@H](C)CO)C[C@@H]2C)cc1`, “inactive”; for `COc1ccc(-c2ccc3c(c2)[C@H]2[C@H](CCN2C(=O)Cc2cccnc2)[C@H](CO)N3C)cc1`, “inactive”. To `Cc1cc(C(=O)Nc2cccc3c2O[C@H](CN(C)Cc2ccc(C(F)(F)F)cc2)[C@@H](C)CN([C@H](C)CO)C3=O)n(C)n1` belongs “inactive”; to `COc1ccc(C#Cc2ccc([C@H]3[C@@H](CO)N4CCCCN(C(=O)Nc5cccc(F)c5)C[C@H]34)cc2)cc1`, “inactive”; to `C/C=C/c1ccc([C@@H]2[C@@H](CO)N3CCCCN(C(=O)Nc4ccc(F)cc4)C[C@H]23)cc1`, “inactive”.

These data come from PubChem BioAssay AID651651 (Broad Institute, 2012).
